In ChEMBL document CHEMBL3045743, “Synthesis and herbicidal activity of isoindoline-1,3-dione substituted benzoxazinone derivatives containing a carboxylic ester group” (J Agric Food Chem, 2009):

Legend:
[1] = tested on: Triticum aestivum; assay: Phytotoxicity against Triticum aestivum (wheat) assessed as growth inhibition at 150 g.a.i/ha pre-emergent application measured after 15 days by greenhouse crop selectivity assay; type: organism-based; conditions: in vivo, other, 360 h
Procedure, shortened: (§1)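 Pre-emergence greenhouse crop selectivity test on pot-grown plants in clay soil (pH 6.5, 1.7% organic matter, 37.5% clay, CEC 12.9 cmol/kg). Stock solutions were diluted with water and applied at 300, 150, 75 or 37.5 g a.i./ha, in triplicate. After 15 days, phytotoxicity was scored visually against untreated controls as % crop growth inhibition, averaged over the triplicates.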

[2] = tested on: Oryza sativa; assay: Phytotoxicity against Oryza sativa (rice) assessed as growth inhibition at 37.5 g.a.i/ha pre-emergent application measured after 15 days by greenhouse crop selectivity assay; type: organism-based, L.; conditions: in vivo, other, 360 h; procedure, shortened: as §1
[3] = tested on: Oryza sativa; assay: Phytotoxicity against Oryza sativa (rice) assessed as growth inhibition at 75 g.a.i/ha pre-emergent application measured after 15 days by greenhouse crop selectivity assay; type: organism-based, L.; conditions: in vivo, other, 360 h; procedure, shortened: as §1
[4] = Phytotoxicity against Glycine max (soybean) assessed as growth inhibition at 75 g.a.i/ha pre-emergent application measured after 15 days by greenhouse crop selectivity assay; type: organism-based; conditions: in vivo, 75 g.a.i/ha, read-out: GI; procedure, shortened: as §1
[5] = Phytotoxicity against Glycine max (soybean) assessed as growth inhibition at 300 g.a.i/ha pre-emergent application measured after 15 days by greenhouse crop selectivity assay; type: organism-based; conditions: in vivo, 300 g.a.i/ha, read-out: GI; procedure, shortened: as §1
[6] = Phytotoxicity against Glycine max (soybean) assessed as growth inhibition at 150 g.a.i/ha pre-emergent application measured after 15 days by greenhouse crop selectivity assay; type: organism-based; conditions: in vivo, 150 g.a.i/ha, read-out: GI; procedure, shortened: as §1
[7] = Phytotoxicity against Triticum aestivum (wheat) assessed as growth inhibition at 37.5 g.a.i/ha pre-emergent application measured after 15 days by greenhouse crop selectivity assay; type: organism-based; conditions: in vivo, 37.5 g.a.i/ha, read-out: GI; procedure, shortened: as §1

Compound | growth inhibition (GI) [1] | growth inhibition (GI) [2] | growth inhibition (GI) [3] | inhibition at 360 h [4] | inhibition at 360 h [5] | inhibition at 360 h [6] | inhibition at 360 h [7]
CCOC(=O)C(CC)N1C(=O)C(C)Oc2cc(F)c(N3C(=O)C4=C(CCCC4)C3=O)cc21 (configuration not stated) | Not Active | Not Active | Not Active | – | – | – | –
C#CCN1C(=O)COc2cc(F)c(N3C(=O)C4=C(CCCC4)C3=O)cc21 [FLUMIOXAZIN] | – | – | – | > 10% | > 10% | > 10% | > 10%
